Measured values: ChEMBL document CHEMBL4138161, “Discovery of simplified sampangine derivatives as novel fungal biofilm inhibitors” (Eur J Med Chem, 2018)
Converted amounts (≈) assume the structure as drawn.

What was measured:
Assay type in all cases: functional
Cryptococcus neoformans = experiment: Antifungal activity against Cryptococcus neoformans 32609 after 24 hrs by spectrophotometric analysis; details: Cryptococcus neoformans, 32609, 24 h
How it was run: (§1)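 Broth microdilution in RPMI 1640, inoculum 5×10^3 CFU/mL, compounds from 6.4 mg/mL DMSO stocks, 35 ℃ for 24 h. Growth read as OD600; MIC80 taken as lowest concentration giving 80% growth inhibition. Triplicate.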

Trichophyton rubrum = experiment: Antifungal activity against Trichophyton rubrum Cmccftla after 24 hrs by spectrophotometric analysis; how it was run: as §1
Candida parapsilosis = experiment: Antifungal activity against Candida parapsilosis 22019 after 24 hrs by spectrophotometric analysis; details: Lodderomyces parapsilosis, 22019, 24 h; how it was run: as §1
Nannizzia gypsea = experiment: Antifungal activity against Microsporum gypseum Cmccfmza after 24 hrs by spectrophotometric analysis; how it was run: as §1
Aspergillus fumigatus = experiment: Antifungal activity against Aspergillus fumigatus 07544 after 24 hrs by spectrophotometric analysis; details: Aspergillus fumigatus, 07544, 24 h; how it was run: as §1
Nakaseomyces glabratus = experiment: Antifungal activity against Candida glabrata 537 after 24 hrs by spectrophotometric analysis; details: Nakaseomyces glabratus, 537, 24 h; how it was run: as §1
Candida albicans = experiment: Antifungal activity against Candida albicans SC5314 after 24 hrs by spectrophotometric analysis; details: SC5314, 24 h; how it was run: as §1

MIC80 (Cryptococcus neoformans) [µg/mL] | MIC80 (Trichophyton rubrum) [µg/mL] | MIC80 (Candida parapsilosis) [µg/mL] | MIC80 (Nannizzia gypsea) [µg/mL] | MIC80 (Aspergillus fumigatus) [µg/mL] | MIC80 (Nakaseomyces glabratus) [µg/mL] | MIC80 (Candida albicans) [µg/mL] | SMILES
4 (≈ 14.6 µM) | 4 (≈ 14.6 µM) | > 64 | 8 (≈ 29.2 µM) | > 64 | 4 (≈ 14.6 µM) | 4 (≈ 14.6 µM) | Cc1ccnc2c1C(=O)c1scc([N+](=O)[O-])c1C2=O
4 (≈ 13.8 µM) | 8 (≈ 27.6 µM) | 32 (≈ 110 µM) | 4 (≈ 13.8 µM) | > 64 | 64 (≈ 220 µM) | 8 (≈ 27.6 µM) | Cc1cc[n+]([O-])c2c1C(=O)c1sc([N+](=O)[O-])cc1C2=O
0.25 (≈ 0.679 µM) | 1 (≈ 2.71 µM) | > 64 | 1 (≈ 2.71 µM) | 32 (≈ 86.9 µM) | > 64 | > 64 | Cc1ccc(C(C)c2ccnc3c2C(=O)c2sc([N+](=O)[O-])cc2C3=O)o1 (stereo not drawn)
0.5 (≈ 1.92 µM) | 0.5 (≈ 1.92 µM) | 2 (≈ 7.69 µM) | 0.5 (≈ 1.92 µM) | 1 (≈ 3.84 µM) | 1 (≈ 3.84 µM) | 0.5 (≈ 1.92 µM) | O=C1c2cc([N+](=O)[O-])sc2C(=O)c2cccnc21
0.5 (≈ 1.82 µM) | 0.5 (≈ 1.82 µM) | 1 (≈ 3.65 µM) | 2 (≈ 7.29 µM) | 2 (≈ 7.29 µM) | 1 (≈ 3.65 µM) | 0.25 (≈ 0.912 µM) | Cc1ccnc2c1C(=O)c1sc([N+](=O)[O-])cc1C2=O
0.5 (≈ 1.58 µM) | 4 (≈ 12.6 µM) | 1 (≈ 3.16 µM) | 2 (≈ 6.32 µM) | 64 (≈ 202 µM) | 4 (≈ 12.6 µM) | 1 (≈ 3.16 µM) | CCCCc1ccnc2c1C(=O)c1sc([N+](=O)[O-])cc1C2=O
32 (≈ 93.2 µM) | > 64 | > 64 | 64 (≈ 186 µM) | > 64 | > 64 | > 64 | O=C1c2cc([N+](=O)[O-])sc2C(=O)c2c(C3CCNCC3)ccnc21
0.5 (≈ 1.37 µM) | 1 (≈ 2.74 µM) | 4 (≈ 11 µM) | 1 (≈ 2.74 µM) | 4 (≈ 11 µM) | 8 (≈ 22 µM) | 4 (≈ 11 µM) | CC(c1ccccc1)c1ccnc2c1C(=O)c1sc([N+](=O)[O-])cc1C2=O (stereo not drawn)
> 64 | 8 (≈ 32.7 µM) | > 64 | > 64 | > 64 | > 64 | > 64 | Cc1ccnc2c1C(=O)c1sc(N)cc1C2=O

More lines, now with the values behind:

SMILES | MIC80 (Cryptococcus neoformans) [µg/mL] | MIC80 (Trichophyton rubrum) [µg/mL] | MIC80 (Candida parapsilosis) [µg/mL] | MIC80 (Nannizzia gypsea) [µg/mL] | MIC80 (Aspergillus fumigatus) [µg/mL] | MIC80 (Nakaseomyces glabratus) [µg/mL] | MIC80 (Candida albicans) [µg/mL]
Cc1ccnc2c1C(=O)c1cn(C)cc1C2=O | > 64 | 64 (≈ 283 µM) | > 64 | > 64 | > 64 | > 64 | > 64
Cc1ccnc2c1C(=O)C1=C(OC(C)(C)C1)C2=O | > 64 | 64 (≈ 263 µM) | > 64 | > 64 | 64 (≈ 263 µM) | 16 (≈ 65.8 µM) | > 64
Cc1ccnc2c1C(=O)c1ccn(C)c1C2=O | > 64 | > 64 | > 64 | > 64 | > 64 | > 64 | > 64
Cc1ccnc2c1C(=O)c1scc(N)c1C2=O | > 64 | > 64 | > 64 | > 64 | > 64 | > 64 | 32 (≈ 131 µM)
CC(C)(C)OC(=O)/C=C\c1ccnc2c1C(=O)c1sc([N+](=O)[O-])cc1C2=O | 4 (≈ 10.4 µM) | 4 (≈ 10.4 µM) | > 64 | 4 (≈ 10.4 µM) | > 64 | > 64 | 32 (≈ 82.8 µM)
Cc1ccnc2c1C(=O)c1sccc1C2=O | 16 (≈ 69.8 µM) | 4 (≈ 17.4 µM) | > 64 | > 64 | 16 (≈ 69.8 µM) | 8 (≈ 34.9 µM) | 16 (≈ 69.8 µM)
CC(C)c1cnc2c(c1)C(=O)c1sc([N+](=O)[O-])cc1C2=O | 0.5 (≈ 1.65 µM) | 1 (≈ 3.31 µM) | 4 (≈ 13.2 µM) | 1 (≈ 3.31 µM) | 4 (≈ 13.2 µM) | 4 (≈ 13.2 µM) | 2 (≈ 6.62 µM)
Cc1ccnc2cc3cc([N+](=O)[O-])sc3cc12 | > 64 | 4 (≈ 16.4 µM) | > 64 | > 64 | > 64 | 16 (≈ 65.5 µM) | > 64
Cc1ccnc2c1C(=O)c1occc1C2=O | 64 (≈ 300 µM) | > 64 | > 64 | > 64 | > 64 | > 64 | > 64
CN(C)c1ccc(-c2ccnc3c2C(=O)c2sc([N+](=O)[O-])cc2C3=O)cc1 | 16 (≈ 42.2 µM) | 4 (≈ 10.5 µM) | 32 (≈ 84.3 µM) | 16 (≈ 42.2 µM) | > 64 | > 64 | 32 (≈ 84.3 µM)
